Measured values reported in ChEMBL document CHEMBL2062525, “Substituted 3-(5-imidazo[2,1-b]thiazolylmethylene)-2-indolinones and analogues: synthesis, cytotoxic activity, and study of the mechanism of action” (J Med Chem, 2012).
pIC50: −log10 of the molar value. Active and inactive are the calls of the source.

What was measured:
[1] = target: c-Jun N-terminal kinase, JNK (Homo sapiens) (UniProt P45983+P53779+P45984); assay: Inhibition of JNK phosphorylation at Thr183/Tyr185 in human HeLa cells at 1 uM after 3 hrs by Western blotting analysis; assay type: cell-based
Outline: (§1)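 HeLa cells in RPMI 1640 with 10% FBS, treated 3 h at 1 μM. Lysates centrifuged 15,000 × g 15 min; 80 μg protein per lane by SDS-PAGE, nitrocellulose transfer, phospho-specific and total primary antibodies, peroxidase anti-rabbit secondary, ECL chemiluminescence.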

HT-29 [2] = assay: Induction of apoptosis in human HT-29 cells assessed as increase in caspase activity at 500 nM after 48 hrs by fluorometry; assay type: functional, cell-based
Outline: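 Cells exposed 48 h to 500 nM; DEVD-cleaving caspase (DEVDase) activity measured fluorometrically in cell extracts; mean ± s.e.m. of four determinations.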

[3] = Inhibition of bovine brain tubulin assembly after 20 mins; parameters: species or system Bos taurus
HT-29 [4] = assay: Induction of cell cycle arrest in human HT-29 cells assessed as increase in p21 expression after 24 hrs by immunofluorescence confocal microscopy; assay type: functional, cell-based
Outline: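 On coverslips, HT-29 cells were treated 24 h, fixed with 3% paraformaldehyde, permeabilized with 70% ice-cold ethanol, stained with anti-p21 then FITC secondary (1 h, room temperature each), nuclei counterstained with PI; confocal microscopy; representative of three experiments.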

HT-29 [5] = assay: Induction of apoptosis in human HT-29 cells at 100 nM after 24 hrs by trypan blue exclusion assay; assay type: functional, cell-based
Outline: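 HT-29 cells plated at 2×10^4 cells/cm2, treated 24 h in triplicate (DMSO 0.01%; DMSO-only controls); viable cells counted by trypan blue exclusion; mean ± s.e.m. of three determinations.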

HT-29 [6] = assay: Induction of apoptosis in human HT-29 cells assessed as chromatin condensation by propidium iodide staining method; assay type: functional, cell-based
Outline: (§2)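 HT-29 cells on glass coverslips (1×10^4 cells/cm2), treated 24 h; fixed in 3% paraformaldehyde, ethanol-permeabilized; nuclei stained with PI and viewed by laser scanning confocal microscopy for chromatin condensation and nuclear fragmentation; representative of three experiments.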

[7] = Cytotoxicity against human CNS cancer cells after 48 hrs; assay type: functional; details: Cancer cell lines
Outline: (§3)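 NCI 60-cell panel subpanel lines; compounds first screened at a single 10−5 M, then those passing threshold tested in five-concentration assay over 10−9 to 10−4 M (some to 10−3 M), 48 h exposure. Growth relative to untreated control measured as cell protein; GI50, TGI and LC50 derived; some values are means of two experiments.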

[8] = target: AMP-activated protein kinase, AMPK (Homo sapiens) (UniProt P54646+O43741+P54619+Q9UGJ0+Q9Y478+Q13131+Q9UGI9); assay: Inhibition of AMPK phosphorylation at Thr172 in human HeLa cells at 1 uM after 3 hrs by Western blotting analysis; assay type: cell-based; outline: as §1
[9] = Cytotoxicity against human ovarian cancer cells after 48 hrs; assay type: functional; details: Cancer cell lines; outline: as §3
NSCLC = assay: Cytotoxicity against human NSCLC cells after 48 hrs; assay type: functional; outline: as §3
HT-29 [10] = assay: Induction of apoptosis in human HT-29 cells assessed as nuclear fragmentation by propidium iodide staining method; assay type: functional, cell-based; outline: as §2
Bos taurus = organism: Bos taurus; assay: Displacement of [3H]colchicine from bovine brain tubulin at 5 uM after 10 mins
HT-29 [11] = assay: Induction of apoptosis in human HT-29 cells assessed as increase in early apoptotic cells after 24 hrs by annexin-V-FLUOS and propidium iodide staining based flow cytometry (reference value: 3.9%); assay type: functional
[12] = Cytotoxicity against human melanoma cells after 48 hrs; assay type: functional; details: Melanoma cell; for CC50: read-out: LC50 (the source's name); outline: as §3
[13] = Cytotoxicity against human breast cancer cells after 48 hrs; assay type: functional; details: Cancer cell lines; outline: as §3
[14] = Cytotoxicity against human prostate cancer cells after 48 hrs; assay type: functional; details: Cancer cell lines
Outline: (§4)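 NCI 60-cell panel (subpanels include leukemia and prostate). […] Percent growth relative to untreated control; some repeats averaged over two experiments.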

[15] = target: Mitogen-activated protein kinase; ERK1/ERK2 (Homo sapiens) (UniProt P27361+P28482); assay: Inhibition of ERK1/2 phosphorylation at Thr202/Tyr204 in human HeLa cells at 1 uM after 3 hrs by Western blotting analysis; assay type: cell-based; outline: as §1
HeLa = assay: Inhibition of Akt phosphorylation at ser473 in human HeLa cells at 1 uM after 3 hrs by Western blotting analysis; assay type: cell-based; outline: as §1
HT-29 [16] = assay: Cell cycle arrest in human HT-29 cells assessed as increase of cell population at G2/M phase at 100 nM after 24 hrs by flow cytometry; assay type: functional, cell-based
Outline: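 HT-29 cells in RPMI 1640 with 10% FBS, 2 mM L-glutamine, 37 °C, 5% CO2; treated 24 h, DMSO 0.01% in medium. Fixed in 70% ethanol at −20 °C ≥12 h, RNase A (10 μg/mL) 30 min at 37 °C, DNA stained with PI (50 μg/mL), flow cytometry; one experiment representative of three.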

[17] = Cytotoxicity against human renal cancer cells after 48 hrs; assay type: functional; details: Cancer cell lines; outline: as §3
[18] = Cytotoxicity against human leukemia cells after 48 hrs; assay type: functional; details: Leukemia cell; outline: as §4
[19] = target: Serine/threonine-protein kinase mTOR (Homo sapiens) (UniProt P42345); assay: Inhibition of mTOR phosphorylation at ser2448 in human HeLa cells at 1 uM after 3 hrs by Western blotting analysis; assay type: cell-based; outline: as §1
[20] = Cytotoxicity against human COLON cells after 48 hrs; assay type: functional; outline: as §3
[21] = target: MAP kinase p38 (Homo sapiens) (UniProt O15264+Q15759+Q16539+P53778); assay: Inhibition of p38 phosphorylation at Thr180/Tyr182 in human HeLa cells at 1 uM after 3 hrs by Western blotting analysis; assay type: cell-based; outline: as §1

Mitogen-activated protein kinase; ERK1/ERK2 (Homo sapiens), sequence (P27361 whole entry, looked up): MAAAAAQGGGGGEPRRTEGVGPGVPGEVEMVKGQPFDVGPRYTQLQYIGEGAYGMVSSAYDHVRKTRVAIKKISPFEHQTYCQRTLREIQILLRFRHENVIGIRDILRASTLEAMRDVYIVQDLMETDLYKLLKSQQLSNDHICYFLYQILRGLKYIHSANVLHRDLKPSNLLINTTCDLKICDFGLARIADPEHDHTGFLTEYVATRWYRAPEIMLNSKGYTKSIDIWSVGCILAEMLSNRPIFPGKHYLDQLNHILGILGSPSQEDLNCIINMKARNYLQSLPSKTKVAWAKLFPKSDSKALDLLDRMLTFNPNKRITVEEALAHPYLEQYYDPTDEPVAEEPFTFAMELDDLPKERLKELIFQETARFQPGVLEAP
Mitogen-activated protein kinase; ERK1/ERK2 (Homo sapiens), sequence (P28482 whole entry, looked up): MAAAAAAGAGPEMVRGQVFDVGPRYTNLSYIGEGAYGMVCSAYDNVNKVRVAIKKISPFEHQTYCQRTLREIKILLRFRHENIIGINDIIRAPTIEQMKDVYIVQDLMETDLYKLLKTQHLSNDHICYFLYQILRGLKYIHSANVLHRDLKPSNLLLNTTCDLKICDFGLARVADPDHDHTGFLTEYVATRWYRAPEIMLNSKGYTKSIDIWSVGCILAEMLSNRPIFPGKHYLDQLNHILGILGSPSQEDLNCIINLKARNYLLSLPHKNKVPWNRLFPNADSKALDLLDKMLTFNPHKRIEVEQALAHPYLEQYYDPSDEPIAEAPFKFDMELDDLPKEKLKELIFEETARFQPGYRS

Compound	inhibition [1]	Activity (HT-29 [2])	pIC50 [3]	Activity (HT-29 [4])	Activity (HT-29 [5])	Activity (HT-29 [6])	GI50 [7]	TGI [7]	inhibition [8]	GI50 [9]	TGI [9]	GI50 (NSCLC)	TGI (NSCLC)	Activity (HT-29 [10])	inhibition (Bos taurus)	Activity (HT-29 [11])	GI50 [12]	TGI [12]	CC50 [12]	GI50 [13]	also measured
COc1ccc2c(c1)/C(=C\c1c(-c3ccccn3)nc3sccn13)C(=O)N2	Active	Active	5.04	Active	Active	Active	0.03 µM	2.57 µM	Active	0.04 µM	2.19 µM	0.11 µM	6.46 µM	Active	36%	23%	0.02 µM	6.76 µM	38.9 µM	0.04 µM	LC50 [7]: 34.7 µM; LC50 (concentration killing 50% of starting cells) [9]: 17 µM; LC50 (NSCLC): 39.8 µM; LC50 [13]: 46.8 µM; TGI [13]: 8.32 µM; GI50 [14]: 0.03 µM; TGI [14]: 3.98 µM; inhibition [15]: Active; inhibition (HeLa): Active; Activity (HT-29 [16]): Active; GI50 [17]: 0.07 µM; TGI [17]: 4.68 µM; CC50 ([17]; read-out: LC50 (the source's name)): 28.8 µM; GI50 [18]: 0.02 µM; inhibition [19]: inactive; LC50 (concentration giving 50% net cell kill) [20]: 15.1 µM; TGI [20]: 1.35 µM; inhibition [21]: Active
COc1ccc2c(c1)C(=Cc1c(OC)nc3sccn13)C(=O)N2 (mixture of isomers)	Active	Active	5.54	Active	Active	Active	0.04 µM	15.5 µM	Active	0.1 µM	12 µM	0.16 µM	44.7 µM	Active	62%	27%	0.04 µM	20.9 µM	81.3 µM	0.17 µM	TGI [13]: 34.7 µM; GI50 [14]: 0.05 µM; TGI [14]: 40.7 µM; inhibition [15]: Active; inhibition (HeLa): Active; Activity (HT-29 [16]): Active; GI50 [17]: 0.14 µM; TGI [17]: 31.6 µM; GI50 [18]: 0.02 µM; LC50 (concentration killing 50% of cells) [18]: 91.2 µM; TGI [18]: 4.57 µM; inhibition [19]: inactive; LC50 (concentration giving 50% net cell kill) [20]: 66.1 µM; TGI [20]: 7.59 µM; inhibition [21]: Active
